This note sets out measurements from ChEMBL document CHEMBL4261600 (Eur J Med Chem, 2018).

pIC50: −log10 of the molar value. A value given as a limit tells only on which side of the number the result lay.

Series [1] is filed under the species Homo sapiens. The series is described as follows: Selectivity ratio of IC50 for recombinant full length His-tagged human CDK7/cyclin H/MNAT1 to IC50 for recombinant full length His-tagged human CDK9/CyclinT1.
The target of series [2] is Serine/threonine-protein kinase haspin (Homo sapiens) (UniProt Q8TF76). Put plainly: Binding affinity to wild-type human partial length HASPIN (I452 to K798 residues) expressed in mammalian expression system assessed as remaining unbound target protein level at 1000 nM by Kinomescan method relative to control. The procedure, abridged:
(§1)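 KINOMEscan binding panel of 468 kinases/mutants. Inhibitor was tested at a single concentration of 1 μM. Binding is reported as percent of control, defined relative to a DMSO control.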

Series [3] has as its target Cyclin-Y/Cyclin-dependent kinase 16 (Homo sapiens, UniProt Q00536). Put plainly: Inhibition of recombinant GST-tagged inactive state of human CDK16 (108 to end residues)/cyclin Y (2 to end residues). Format: protein-complex assay.
For series [4], the target named is Mitogen-activated protein kinase 14 (Homo sapiens) (UniProt Q16539). Put plainly: Binding affinity to wild-type human full length p38-alpha (M1 to S360 residues) expressed in bacterial expression system assessed as remaining unbound target protein level at 1000 nM by Kinomescan method relative to control. A digest of the protocol: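 Profiled in a KINOMEscan binding panel with the inhibitor at a single concentration of 1 μM. Binding to each kinase was read out as percent of control, relative to a DMSO control. Strong binders were defined as those with a percent control value below 1.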
Chain of Mitogen-activated protein kinase 14 (Homo sapiens) (Q16539 whole entry, the tested form may be a part): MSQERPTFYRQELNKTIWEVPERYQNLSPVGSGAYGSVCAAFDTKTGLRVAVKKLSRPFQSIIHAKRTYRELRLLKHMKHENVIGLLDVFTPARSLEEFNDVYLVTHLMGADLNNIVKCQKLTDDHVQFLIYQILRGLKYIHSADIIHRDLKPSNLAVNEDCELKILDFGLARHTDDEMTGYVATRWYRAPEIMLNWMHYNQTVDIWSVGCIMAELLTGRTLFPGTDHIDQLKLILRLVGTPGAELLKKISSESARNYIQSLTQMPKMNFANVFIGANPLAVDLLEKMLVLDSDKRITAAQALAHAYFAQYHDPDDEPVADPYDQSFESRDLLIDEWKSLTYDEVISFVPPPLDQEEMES

For series [5], the target named is Rho-associated protein kinase 2 (Homo sapiens) (UniProt O75116). The series is described as follows: Binding affinity to wild-type human partial length ROCK2 (M1 to T431 residues) expressed in mammalian expression system assessed as remaining unbound target protein level at 1000 nM by Kinomescan method relative to control.
Chain of Rho-associated protein kinase 2 (Homo sapiens) (O75116 whole entry, looked up, the tested form may be a part): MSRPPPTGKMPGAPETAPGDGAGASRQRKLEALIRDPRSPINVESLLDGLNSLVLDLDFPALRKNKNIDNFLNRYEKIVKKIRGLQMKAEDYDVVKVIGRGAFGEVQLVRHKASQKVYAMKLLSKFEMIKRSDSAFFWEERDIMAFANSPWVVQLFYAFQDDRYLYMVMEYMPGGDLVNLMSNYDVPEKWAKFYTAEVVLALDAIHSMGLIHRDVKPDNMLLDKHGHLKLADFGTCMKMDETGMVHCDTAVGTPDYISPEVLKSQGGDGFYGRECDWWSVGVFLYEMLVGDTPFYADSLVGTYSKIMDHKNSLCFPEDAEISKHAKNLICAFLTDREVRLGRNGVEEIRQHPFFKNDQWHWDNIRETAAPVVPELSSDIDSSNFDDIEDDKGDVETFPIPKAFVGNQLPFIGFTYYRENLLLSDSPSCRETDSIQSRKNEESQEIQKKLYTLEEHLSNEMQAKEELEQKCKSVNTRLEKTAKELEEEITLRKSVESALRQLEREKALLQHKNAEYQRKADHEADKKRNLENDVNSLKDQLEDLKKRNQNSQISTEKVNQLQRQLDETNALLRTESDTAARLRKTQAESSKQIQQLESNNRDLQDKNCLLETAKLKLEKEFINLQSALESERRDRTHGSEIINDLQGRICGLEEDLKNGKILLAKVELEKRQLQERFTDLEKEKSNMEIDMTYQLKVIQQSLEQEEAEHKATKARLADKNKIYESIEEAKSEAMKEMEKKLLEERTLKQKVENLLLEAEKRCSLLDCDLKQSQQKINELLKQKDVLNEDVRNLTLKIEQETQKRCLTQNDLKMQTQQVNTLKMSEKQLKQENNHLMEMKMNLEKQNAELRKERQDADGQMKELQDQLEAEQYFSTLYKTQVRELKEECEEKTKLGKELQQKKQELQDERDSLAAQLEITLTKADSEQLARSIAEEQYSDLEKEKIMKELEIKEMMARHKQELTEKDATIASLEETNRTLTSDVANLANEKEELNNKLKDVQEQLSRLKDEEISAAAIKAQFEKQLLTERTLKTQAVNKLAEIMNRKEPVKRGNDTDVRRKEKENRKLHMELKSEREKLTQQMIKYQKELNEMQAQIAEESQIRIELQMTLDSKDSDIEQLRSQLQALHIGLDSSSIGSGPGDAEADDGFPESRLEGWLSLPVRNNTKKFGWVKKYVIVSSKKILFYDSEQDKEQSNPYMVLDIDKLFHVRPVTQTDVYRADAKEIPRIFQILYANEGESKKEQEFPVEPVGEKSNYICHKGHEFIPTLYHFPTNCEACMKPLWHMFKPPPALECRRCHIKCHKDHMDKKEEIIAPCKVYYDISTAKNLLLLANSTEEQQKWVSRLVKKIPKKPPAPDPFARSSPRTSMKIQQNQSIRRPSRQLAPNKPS
The test system of series [6] is Epidermal growth factor receptor (Homo sapiens), P00533 [L858R]. The series is described as follows: Binding affinity to human partial length EGFR L858R mutant (R669 to V1011 residues) expressed in bacterial expression system assessed as remaining unbound target protein level at 1000 nM by Kinomescan method relative to control. The procedure, abridged: (§2)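 KINOMEscan competition-binding profiling across the panel of 468 kinases and mutants, with inhibitor tested at 1 μM. Binding is expressed as percent of control, with DMSO as the reference control.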

Series [7] addresses Tyrosine-protein kinase JAK3 (Homo sapiens) (UniProt P52333). Put plainly: Binding affinity to wild-type human partial length JAK3 JH1 catalytic domain (I781 to S1124 residues) expressed in mammalian expression system assessed as remaining unbound target protein level at 1000 nM by Kinomescan method relative to control.
Series [8] deals with TRAF2 and NCK-interacting protein kinase (Homo sapiens) (UniProt Q9UKE5). The series is described as follows: Binding affinity to wild-type human partial length TNIK (D4 to K311 residues) expressed in bacterial expression system assessed as remaining unbound target protein level at 1000 nM by Kinomescan method relative to control.
Chain of TRAF2 and NCK-interacting protein kinase (Homo sapiens) (Q9UKE5 whole entry, looked up, the tested form may be a part): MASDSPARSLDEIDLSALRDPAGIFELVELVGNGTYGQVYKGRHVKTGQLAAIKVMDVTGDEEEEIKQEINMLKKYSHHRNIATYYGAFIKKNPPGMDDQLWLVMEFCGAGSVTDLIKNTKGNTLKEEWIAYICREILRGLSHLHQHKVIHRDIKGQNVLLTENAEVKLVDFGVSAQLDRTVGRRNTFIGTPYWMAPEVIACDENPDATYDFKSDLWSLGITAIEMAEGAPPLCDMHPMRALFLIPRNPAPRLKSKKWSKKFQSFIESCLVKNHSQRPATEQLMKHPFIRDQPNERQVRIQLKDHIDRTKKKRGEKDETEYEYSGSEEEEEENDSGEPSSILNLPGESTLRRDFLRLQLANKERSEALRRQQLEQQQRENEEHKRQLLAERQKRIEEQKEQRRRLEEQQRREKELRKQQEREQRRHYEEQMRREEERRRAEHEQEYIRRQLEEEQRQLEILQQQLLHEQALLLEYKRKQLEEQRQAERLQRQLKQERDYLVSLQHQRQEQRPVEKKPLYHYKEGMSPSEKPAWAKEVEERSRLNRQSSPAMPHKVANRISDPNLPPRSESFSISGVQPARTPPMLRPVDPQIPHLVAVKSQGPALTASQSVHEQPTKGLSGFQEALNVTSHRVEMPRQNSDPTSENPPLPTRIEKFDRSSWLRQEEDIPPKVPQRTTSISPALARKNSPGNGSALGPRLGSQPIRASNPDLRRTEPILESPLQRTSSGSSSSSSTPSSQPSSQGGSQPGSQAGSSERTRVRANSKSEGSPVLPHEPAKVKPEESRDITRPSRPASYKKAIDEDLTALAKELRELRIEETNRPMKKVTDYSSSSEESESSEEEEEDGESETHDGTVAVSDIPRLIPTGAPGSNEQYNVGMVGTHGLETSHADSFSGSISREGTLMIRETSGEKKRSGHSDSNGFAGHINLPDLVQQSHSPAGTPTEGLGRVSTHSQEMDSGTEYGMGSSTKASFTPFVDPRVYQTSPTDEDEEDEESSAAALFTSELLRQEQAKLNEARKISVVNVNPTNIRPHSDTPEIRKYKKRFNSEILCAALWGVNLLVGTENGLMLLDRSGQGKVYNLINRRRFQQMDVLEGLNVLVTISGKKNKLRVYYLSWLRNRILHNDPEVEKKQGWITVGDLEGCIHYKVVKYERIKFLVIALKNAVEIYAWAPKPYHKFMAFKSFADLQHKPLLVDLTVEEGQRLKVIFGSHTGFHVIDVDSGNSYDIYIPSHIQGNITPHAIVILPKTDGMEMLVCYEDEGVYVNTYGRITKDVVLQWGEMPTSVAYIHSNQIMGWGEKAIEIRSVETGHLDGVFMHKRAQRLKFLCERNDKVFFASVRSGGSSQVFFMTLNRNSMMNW
For series [9], the system named is Receptor-type tyrosine-protein kinase FLT3 (Homo sapiens), P36888 [D835H]. The series is described as follows: Binding affinity to human partial length FLT3 D835H mutant (V592 to Y969 residues) expressed in bacterial expression system assessed as remaining unbound target protein level at 1000 nM by Kinomescan method relative to control. A digest of the protocol:
as §2

For series [10], the system named is Canis familiaris. Put plainly: Oral bioavailability in beagle dog at 10 mg/kg by LC-MS/MS analysis. The settings on record: in vivo. It counts as ADME, organism-based, Canis lupus familiaris.
Series [11] concerns the target Cyclin-dependent kinase 8 (Homo sapiens) (UniProt P49336). Put plainly: Binding affinity to wild-type human partial length CDK8 (M1 to T360 residues) expressed in bacterial expression system assessed as remaining unbound target protein level at 1000 nM by Kinomescan method relative to control.
Series [12] concerns A-375. Put plainly: Antiproliferative activity against human A375 cells after 72 hrs by Celltiter-Glo assay. To be noted: A-375, 72 h. It counts as functional. A digest of the protocol:
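Cells seeded at 3000/well in 96-well plates, exposed to serially diluted compound for 72 h at 37 °C, 5% CO2. Viability read by CellTiter-Glo luminescence and normalized to DMSO control. GI50 derived from curve fit, mean of three independent measurements. Culture media: DMEM/10% FBS for adherent lines; IMDM for MV4-11 and MEC-1/2; RPMI 1640 for suspension lines and CHL.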
In general terms: ATP-based viability assays read luminescence as a measure of living cells.

Series [13] addresses Ephrin type-A receptor 1 (Homo sapiens) (UniProt P21709). The series is described as follows: Binding affinity to wild-type human partial length EPHA1 (V588 to I913 residues) expressed in bacterial expression system assessed as remaining unbound target protein level at 1000 nM by Kinomescan method relative to control. The procedure, abridged:
as §1

A short description of series [14]: AUC (0 to t) in Sprague-Dawley rat at 3 mg/kg, iv by LC-MS/MS analysis. Format: ADME, organism-based. The settings on record: in vivo. A digest of the protocol: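 Non-compartmental PK. Male SD rats 190-210 g, mice and beagle dogs acclimatized one week, fasted 12 h with water, split into iv and po groups (mice 48, rats 6, dogs 6). iv 3/3/2 mg/kg (mice/rats/dogs); po 10/20/10 mg/kg; vehicle DMSO in 5% glucose water. Blood at 2 or 5 to 720 min; plasma protein-precipitated with methanol, caffeine internal standard, LC-MS/MS.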

The target in series [15] is Serine/threonine-protein kinase Nek7 (Homo sapiens) (UniProt Q8TDX7). The series is described as follows: Binding affinity to wild-type human full length NEK7 (M1 to S302 residues) expressed in bacterial expression system assessed as remaining unbound target protein level at 1000 nM by Kinomescan method relative to control. The procedure, abridged:
(§3)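 Single-point competition binding screen across a panel of 468 kinases and mutants, with the inhibitor at 1 μM. Binding is read out as percent of a DMSO control, and targets below 1 percent control were classed as strong binders.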

The target in series [16] is Serine/threonine-protein kinase 32C (Homo sapiens) (UniProt Q86UX6). The series is described as follows: Binding affinity to wild-type human partial length YANK3 (M68 to G486 residues) expressed in bacterial expression system assessed as remaining unbound target protein level at 1000 nM by Kinomescan method relative to control.
Chain of Serine/threonine-protein kinase 32C (Homo sapiens) (Q86UX6 whole entry, the tested form may be a part): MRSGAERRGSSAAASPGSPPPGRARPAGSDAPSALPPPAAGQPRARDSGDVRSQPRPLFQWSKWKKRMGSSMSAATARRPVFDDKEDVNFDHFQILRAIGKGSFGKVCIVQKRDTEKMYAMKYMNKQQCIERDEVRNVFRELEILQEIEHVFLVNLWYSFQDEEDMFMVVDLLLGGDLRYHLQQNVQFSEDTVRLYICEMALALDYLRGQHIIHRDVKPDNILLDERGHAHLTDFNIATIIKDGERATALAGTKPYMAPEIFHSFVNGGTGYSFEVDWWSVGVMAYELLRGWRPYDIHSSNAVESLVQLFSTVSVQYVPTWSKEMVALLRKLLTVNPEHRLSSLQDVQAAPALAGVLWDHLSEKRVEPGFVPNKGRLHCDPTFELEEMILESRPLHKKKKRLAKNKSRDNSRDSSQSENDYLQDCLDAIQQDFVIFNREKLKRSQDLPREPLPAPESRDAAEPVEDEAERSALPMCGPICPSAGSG
Series [17] has as its target NUAK family SNF1-like kinase 2 (Homo sapiens) (UniProt Q9H093). The series is described as follows: Binding affinity to wild-type human partial length SNARK (P22 to A333 residues) expressed in mammalian expression system assessed as remaining unbound target protein level at 1000 nM by Kinomescan method relative to control.
Series [18] addresses Serine/threonine-protein kinase 26 (Homo sapiens) (UniProt Q9P289). The series is described as follows: Binding affinity to wild-type human full length MST4 (M1 to P416 residues) expressed in mammalian expression system assessed as remaining unbound target protein level at 1000 nM by Kinomescan method relative to control. A digest of the protocol:
as §3

Series [19] concerns the target Dual specificity mitogen-activated protein kinase kinase 3 (Homo sapiens) (UniProt P46734). The series is described as follows: Binding affinity to wild-type human full length MEK3 (M1 to S318 residues) expressed in mammalian expression system assessed as remaining unbound target protein level at 1000 nM by Kinomescan method relative to control. The procedure, abridged: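 KINOMEscan competition binding profile across a panel of 468 kinases and mutants, with the inhibitor tested at a single concentration of 1 μM. Binding is reported as percent of control, meaning signal relative to a DMSO control.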

Series [20] concerns the target Serine/threonine-protein kinase N1 (Homo sapiens) (UniProt Q16512). The series is described as follows: Binding affinity to wild-type human partial length PKN1 (E598 to C948 residues) expressed in bacterial expression system assessed as remaining unbound target protein level at 1000 nM by Kinomescan method relative to control.

Chain of Ephrin type-A receptor 1 (Homo sapiens) (P21709 whole entry, the tested form may be a part): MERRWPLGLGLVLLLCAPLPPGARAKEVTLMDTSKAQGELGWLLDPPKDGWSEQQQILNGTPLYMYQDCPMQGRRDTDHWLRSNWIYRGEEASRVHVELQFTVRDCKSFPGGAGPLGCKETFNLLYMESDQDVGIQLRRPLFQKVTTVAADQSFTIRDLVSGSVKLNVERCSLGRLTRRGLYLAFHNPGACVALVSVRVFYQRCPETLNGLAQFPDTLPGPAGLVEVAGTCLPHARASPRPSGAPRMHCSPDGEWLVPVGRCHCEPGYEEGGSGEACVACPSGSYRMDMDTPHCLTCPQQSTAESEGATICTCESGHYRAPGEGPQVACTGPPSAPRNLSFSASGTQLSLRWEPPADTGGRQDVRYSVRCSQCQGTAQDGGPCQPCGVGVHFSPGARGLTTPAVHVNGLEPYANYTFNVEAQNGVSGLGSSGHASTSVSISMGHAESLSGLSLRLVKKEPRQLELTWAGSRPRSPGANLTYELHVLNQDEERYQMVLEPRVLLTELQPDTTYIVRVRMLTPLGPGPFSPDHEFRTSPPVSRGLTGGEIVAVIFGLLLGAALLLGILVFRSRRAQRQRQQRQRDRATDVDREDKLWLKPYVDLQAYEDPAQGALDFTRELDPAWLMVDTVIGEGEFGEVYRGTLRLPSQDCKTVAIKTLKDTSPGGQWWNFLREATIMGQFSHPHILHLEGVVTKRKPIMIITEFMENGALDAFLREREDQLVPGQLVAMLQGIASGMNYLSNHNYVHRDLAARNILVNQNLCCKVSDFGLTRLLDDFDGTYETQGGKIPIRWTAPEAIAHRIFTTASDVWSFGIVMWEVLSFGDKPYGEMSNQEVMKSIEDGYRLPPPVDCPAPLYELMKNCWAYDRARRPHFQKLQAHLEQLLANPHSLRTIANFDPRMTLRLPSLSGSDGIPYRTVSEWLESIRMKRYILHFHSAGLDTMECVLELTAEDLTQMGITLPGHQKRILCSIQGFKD
Chain of Dual specificity mitogen-activated protein kinase kinase 3 (Homo sapiens) (P46734 whole entry, the tested form may be a part): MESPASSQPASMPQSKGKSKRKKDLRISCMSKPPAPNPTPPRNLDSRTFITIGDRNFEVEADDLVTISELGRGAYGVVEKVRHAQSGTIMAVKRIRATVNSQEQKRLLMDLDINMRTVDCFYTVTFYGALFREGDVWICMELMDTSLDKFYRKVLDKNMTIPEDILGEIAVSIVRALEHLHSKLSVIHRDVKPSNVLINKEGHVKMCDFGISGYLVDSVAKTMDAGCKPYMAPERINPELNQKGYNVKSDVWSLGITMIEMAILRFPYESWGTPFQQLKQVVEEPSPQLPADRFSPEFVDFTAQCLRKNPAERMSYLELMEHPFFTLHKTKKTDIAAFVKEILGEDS

Take `COCCN[C@H]1CC[C@H](Nc2cc(-c3csc(NCC4(C#N)CCOCC4)n3)c(Cl)cn2)CC1`: the Ratio IC50 in series [1] was above 1000. In addition, the Activity in series [2] was 94%; in series [4], 98%; in series [5] it was 98%; in series [6], 85%; in [7] it was 92%; in series [8], 64%. Also, the Activity in series [9] is 88%; in series [11] it was 100%; in [13], 39%; in series [15], 83%; in [16] it was 90%; in [17], 100%. The Activity in series [18] worked out at 96%; in series [19] it was 86%; in series [20], 87%. The pIC50 in series [3] is 6.53. Besides, in [10], the F was 39.15%. In series [12], the concentration for 50% growth inhibition (GI50) was determined as 44 nM. This molecule had an AUC(0-t) in [14] of 625 ng·h/mL.

Usually pIC50 stands for −log10 of the IC50, conventionally taken in molar units. As usually defined, the GI50 is the concentration that inhibits growth by half. Low readings indicate more potent growth inhibition, high ones less potent growth inhibition. As a reminder, the AUC(0-t) is the area under the concentration-time curve up to a stated or last time point. The low end stands for less exposure, the high end for more exposure.
